Screens: PubChem, SRMLSC
The entries come from a sample that favours hits as a whole.
H69AR growth 86K: growth inhibitors of human H69AR lung tumor cells; viability, % at 10 µM; 85,000 compounds, 6% hits; AID 598; H69AR lung tumor viability, ATP luminescence, 72 h; hits give low values;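 active = viability at or below 40%; inactive = viability above 40%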;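 also: multidrug resistant small cell line overexpressing MRP-1 efflux transporter; 100% = mean luminescence of untreated control wells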
Fibroblast inh: blocks proliferation of human lung fibroblasts; LL 47 human lung fibroblast viability, ATP luminescence; hits give low values; viability, % at 10 µM; 85,000 compounds, 1.1% hits;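 active = viability at or below 50% in the single dose screen; inactive = viability above 50%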;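 also: compound exposure lasted 72 h before the ATP readout; 100% = median luminescence of untreated cell-only wells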
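Material: human LL 47 lung fibroblast cells; quantity: 1,150 cells/well; medium: IMEM plus 15% FBS; doses: 0.1% DMSO in all compound wells; timing: overnight attachment after seeding, then 72 h compound exposure at 37 °C; detection: CellTiter-Glo luminescence; measure: % viability of median cell-only signal; controls: cell-only wells, no compound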
HUVEC inhibit: human endothelial cell proliferation inhibition | HUVEC proliferation, CellTiter-Glo luminescence, 72 h; hits give low values | viability, % at 10 µM (by protocol) | 86,000 compounds, 1.1% hits | AID 648;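 active = viability at or below 30%; inactive = viability above 30%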;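 also: 100% = median luminescence of DMSO-only cell control wells on each plate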
HCT116 PTEN-null: growth suppressors of cells with PTEN tumor suppressor deletion. HCT116 PTEN-null viability, CellTiter-Glo, 60 h; hits give low values. viability, % at 10 µM. 140,000 compounds, 1.2% hits. AID 827;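 active = viability at or below a set limit, 4 SD under the median of all tested compounds, cut at about 3.7% in these data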;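 also: PTEN knockout HCT116 line with beta catenin targeted HCT116 as companion control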
HCT116 bCat-KO: beta-catenin-lacking colon tumor cell growth suppression; AID 818; HCT116 beta-catenin knockout viability, CellTiter-Glo, 60 h; hits give low values; viability, % at 10 µM; 140,000 compounds, 1.5% hits;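 active = viability at or under a set limit, the compound median less 4 SD, cut at about 6% in these data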;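 also: 0% = Hyamine 1622 control at 20 µM and 100% = untreated cell control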
* = called active by the depositor; . = not tested or not shown.

SMILES	H69AR growth 86K	Fibroblast inh	HUVEC inhibit	HCT116 PTEN-null	HCT116 bCat-KO
CCN(CC)S(=O)(=O)c1ccc(N2C(=O)CC2(/C=C/c2ccccc2)C(=O)NC2CCCC2)cc1 (stereo not given)	.	.	.	73	81
CCc1c(C)nc2cc(-c3ccc(OC)c(OC)c3)nn2c1N1CCC(C)CC1	70	102	105	76	75
Cc1c2ccccc2nc2c(F)c(NCCO)c(F)c(F)c12	.	.	.	68	56
CSc1ccc(C2C(C#N)=C(N)Oc3c2ccc(=O)c2c(C)oc(C)c32)cc1 (stereo not given)	10*	95	64	80	76
CC(C)(C)c1ccc(COn2c(=O)c(-c3ccco3)[n+]([O-])c3ccccc32)cc1	34*	61	72	84	82
CCn1c(=N)n(CC(=O)c2ccc(OC)cc2)c2ccccc21	.	.	.	42	47
O=C(CC1CCCCC1)c1c(O)c2ccccc2oc1=O	104	95	3.2*	45	45
CC(C)c1nc(SCC(=O)N2CCCC2)c2ccccc2n1	29*	82	84	75	72
CCc1ccc2[nH]c(=O)c(CN(CCCN3CCOCC3)C(=O)Nc3ccc(F)cc3)cc2c1	34*	94	77	81	88
COc1ccccc1CNC(=O)C1CCN(Cc2nc(-c3ccc(Cl)cc3)oc2C)CC1	66	103	42	.	.
CSc1nnc2c3c4c(sc3nc(-n3nc(C)cc3C)n12)COC(C)(C)C4	74	107	92	68	68
Cc1cc(NC(=O)CC2CCCC2)n(-c2nc3ccccc3[nH]2)n1	29*	.	59	15	14
Cc1nn(-c2ccccc2)c2sc(C(=O)N(CC(=O)NC3CCCC3)Cc3ccco3)cc12	26*	53	54	37	68
CC1(C)Cc2nc3sc4c(N(CCO)CCO)ncnc4c3cc2CO1	.	.	.	91	98
COc1ccc(C(CC(=O)NCc2ccco2)c2ccc(F)cc2)cc1 (stereo not given)	97	91	92	83	86
NC(=O)C1CCN(C(=O)CSc2nc3c(c(-c4ccccc4)n2)CCCC3)CC1	46	101	95	116	93
Cc1ccc2[nH]c(=O)c(CN(Cc3ccco3)C(=O)c3cccs3)cc2c1	83	95	92	91	91
CCOC(=O)Cc1csc(NC(=O)c2c(O)c3ccccc3n(CC(C)C)c2=O)n1	17*	104	86	16	19
CCOc1ccc(OCC)c(NC(=O)CN2CCN(c3cccc(C)c3)CC2)c1	71	98	106	93	88
COc1ccc(-c2noc(C)c2-c2ccc3ccccc3n2)c(O)c1	26*	78	71	71	67
CCCCn1c(SCC(=O)c2ccc(OC)cc2OC)nc2cc(S(N)(=O)=O)ccc21	73	102	113	94	87
O=C(CSc1nc2ccccc2[nH]1)NCCCn1ccnc1	100	92	98	91	90
CCOCCCn1c(=N)c(C(=O)NCc2ccc3c(c2)OCO3)cc2c(=O)n3cccc(C)c3nc21	55	62	78	5	2.8*
N#CC1=C(N)Oc2c(ccc3ccccc23)C1c1cccs1 (stereo not given)	17*	53	22*	12	11
COC(=O)NC(=C(Cl)Cl)S(=O)(=O)c1ccccc1	1.1*	34*	55	1.9*	2.6*
SMILES	H69AR growth 86K	Fibroblast inh	HUVEC inhibit	HCT116 PTEN-null	HCT116 bCat-KO
CN1CCN(C(=O)c2cc3c(n(-c4ccccc4)c2=O)CC(C)(C)CC3=O)CC1	100	101	103	102	95
S=C(Nc1ccc(Cl)c(Cl)c1)NC1CCCCC1	.	.	.	5	8
Cc1ccc(NC(=O)CSc2nnc([C@@H]3CCCN3C(=O)OC(C)(C)C)o2)c(C)c1	35*	103	99	105	99
CN(C(=O)c1cccc(Nc2ccc(-c3ccc4c(c3)OCCO4)nn2)c1)C1CCCCC1	17*	107	51	41	52
O=c1sc(/C=N/Nc2ccccc2)c(Cl)n1Cc1ccccc1	.	.	.	76	87
O=C(c1ccco1)N1CCN(C(c2cccs2)c2nnnn2C2CCCCC2)CC1 (stereo not given)	86	97	96	72	69
O=c1[nH]c(=O)n(Cc2ccco2)c2c1C(C(F)(F)F)(C(F)(F)F)N=C(CCC1CCCCC1)N2	9.5*	76	83	49	44
Cc1ccc(-n2nc(C)c3c(C)c(CCC(=O)NC(C)c4ccccc4)c(C)nc32)cc1 (stereo not given)	15*	73	59	54	42
Cc1cc(=O)oc2cc(OCC(=O)N3c4ccccc4CC3C)ccc12 (stereo not given)	24*	62	57	19	19
CCc1nnc2n1N=C(c1ccc(-c3ccc(Cl)cc3Cl)o1)CS2	84	95	97	.	.
CCN1CCN(C2=C(Cl)C(=O)N(Cc3ccccc3)C2=O)CC1	47	95	93	88	77
C=CCNC(=O)CCCc1ccccc1	1.4*	101	100	69	72
Cc1oc(-c2cccc(Cl)c2)nc1CN1CCC(C(=O)NCc2ccco2)CC1	83	102	83	93	97
C1CCC(C(CC2CCCCN2)C2CCCCC2)CC1 (stereo not given)	1.3*	1.8*	1.6*	2.2*	1.5*
O=c1oc2ccccc2cc1-c1nnc(NCc2ccco2)s1	32*	91	71	35	58
COc1ccccc1NC(=O)c1ccc(NC(=O)CSc2nnnn2C)cc1	2.2*	104	97	91	81
CCn1c(SCC(=O)N2CCCc3ccccc32)nnc1-c1c[nH]c2ccccc12	23*	108	95	82	94
CC(C)C1Cc2[nH]c(=O)c(C(=O)O)cc2CO1 (stereo not given)	93	102	94	103	90
CSc1nncc(=O)[nH]1	109	3.6*	105	44	52
CCCn1c(NC(=S)Nc2ccccc2)nc2ccccc21	.	.	.	83	86
Cc1ccc(C2NC(=O)c3ccccc3N2)s1 (stereo not given)	32*	60	56	21	16
COC(=O)/C(=C\Nc1ccc(OC)cc1)NC(=O)c1ccc(Cl)cc1Cl	36*	88	75	77	65
CCOC(=O)c1[nH]c2ccc(OC)cc2c1NC(=O)C(C)N1CCC2(CC1)OCCO2 (stereo not given)	80	96	90	88	93
O=C(NC(NC(=S)Nc1ccccc1Cl)C(Cl)(Cl)Cl)c1cccc(Cl)c1 (stereo not given)	.	.	.	2.7*	5.6*
O=C(Nc1cccnc1)c1c(O)c2cccc3c2n(c1=O)CC3	15*	100	103	91	99
O=[N+]([O-])c1cccnc1N1CCC(c2cc(-c3ccc(Cl)cc3Cl)n[nH]2)CC1	84	107	52	51	70
C=C(C)COc1ccc(-c2[nH]ncc2Oc2ccccc2OC)c(O)c1	1.5*	60	50	68	89
Cc1ccc2[nH]c(=O)c(C(c3nnnn3C3CCCC3)N(Cc3cccnc3)Cc3ccco3)cc2c1 (stereo not given)	62	90	80	69	74
O=C(Nc1ccc(Cl)cc1)Nc1nnc(-c2ccncc2)s1	.	.	.	2.1*	4.3*
